In article PMC6392825 (ChemistryOpen, 2019):
≈ marks a conversion by molar mass, not a printed value.

Columns and labels:
[1] = Water solubility, shake flask method, 0.1 M phosphate buffer pH 6.8; assay type: physicochemical; conditions: 37 °C, pH 6.8, aqueous buffer, thermodynamic from solid
[2] = Chemical antioxidant capacity, FRAP assay
HepG2 [3] = assay: Cytotoxicity, mitochondrial activity; assay type: cell-based; conditions: Homo sapiens, HepG2, 72 h, read-out: IC50 MTT
Outline: (§1)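 Seeded at 20000 cells/well in DMEM and grown 24 h at 37 °C, 10% CO2. Medium was then replaced with serum-free medium holding test compound (25 mM DMSO stock) at various concentrations for 72 h, in triplicate; doxorubicin was the positive control. MTT (5 mg/mL stock in PBS) added for 2 h, formazan dissolved in DMSO, A570. IC50 derived from % surviving cells, reported as mean ± SD combined with SRB data.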

HT‐29 [4] = assay: Cytotoxicity, mitochondrial activity; assay type: cell-based; conditions: Homo sapiens, HT-29, 72 h, read-out: IC50 MTT
Outline: as §1

Caco‐2 [5] = assay: Cytotoxicity, mitochondrial activity; assay type: cell-based; conditions: Homo sapiens, Caco-2, 72 h, read-out: IC50 MTT
Outline: as §1

EA.hy926 [6] = assay: Cytotoxicity, mitochondrial activity; assay type: cell-based; conditions: Homo sapiens, EA.hy 926, 72 h, read-out: IC50 MTT
Outline: as §1

HepG2 [7] = assay: Cell growth inhibition, protein content; assay type: cell-based; conditions: Homo sapiens, HepG2, 72 h, read-out: IC50 SRB
Outline: (§2)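 Cell lines from ATCC, grown in DMEM+glutamax with 1% NEAA, 1% P/S and 10% FBS at 37 °C, 10% CO2. Seeded at 20000 cells/well for 24 h, then exposed to test compound (25 mM DMSO stock) for three days. Fixed with cold TCA for 1 h at 4 °C, stained 30 min with 0.4% SRB in 1% acetic acid, dissolved in 10 mM Tris, A490. Triplicate; IC50 given as mean ± SD combined with MTT data (n ≥ 3).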

HT‐29 [8] = assay: Cell growth inhibition, protein content; assay type: cell-based; conditions: Homo sapiens, HT-29, 72 h, read-out: IC50 SRB
Outline: as §2

Caco‐2 [9] = assay: Cell growth inhibition, protein content; assay type: cell-based; conditions: Homo sapiens, Caco-2, 72 h, read-out: IC50 SRB
Outline: as §2

EA.hy926 [10] = assay: Cell growth inhibition, protein content; assay type: cell-based; conditions: Homo sapiens, EA.hy 926, 72 h, read-out: IC50 SRB
Outline: as §2

HepG2 [11] = assay: Intracellular ROS assay; assay type: cell-based; conditions: for change of intracellular ROS in words: HepG2, vs untreated control, 10 and 1 μM; for activity at 1 µM / activity at 10 µM: Homo sapiens, HepG2, read-out: Intracellular ROS, percentage compared to the untreated control cells (ROS/SRB)
Outline: (§3)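 Cells seeded at 20000/well and grown 24 h at 37 °C, 10% CO2, then treated with test compound at 10 and 1 μM in serum-free medium. NAC and doxorubicin served as controls. After a PBS wash, cells were loaded with 20 μM DCFH-DA for 30 min, washed, and held 1 h in phenol red-free DMEM. Fluorescence read at ex 485/em 535 nm and normalized to SRB in the same well. Reported as % of untreated control, n ≥ 3, two-tailed t-test with unequal variances.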

HT‐29 [12] = assay: Intracellular ROS assay; assay type: cell-based; conditions: for activity at 1 µM / activity at 10 µM: Homo sapiens, HT-29, read-out: Intracellular ROS, percentage compared to the untreated control cells (ROS/SRB)
Outline: as §3

Caco‐2 [13] = assay: Intracellular ROS assay; assay type: cell-based; conditions: for activity at 1 µM / activity at 10 µM: Homo sapiens, Caco-2, read-out: Intracellular ROS, percentage compared to the untreated control cells (ROS/SRB)
Outline: as §3

EA.hy926 [14] = assay: Intracellular ROS assay; assay type: cell-based; conditions: for activity at 1 µM / activity at 10 µM: Homo sapiens, EA.hy 926, read-out: Intracellular ROS, percentage compared to the untreated control cells (ROS/SRB); for change of intracellular ROS in words: EA.hy926, vs untreated control, 10 and 1 μM
Outline: as §3

[15] = tested on: HepG2, HT‐29, Caco‐2 and EA.hy926; assay: Antiproliferative activity, MTT and SRB assays taken together; assay type: cell-based
CHO‐K1 = assay: Intracellular ROS assay; assay type: cell-based, Chinese hamster; conditions: CHO‐K1, vs untreated control, 10 and 1 μM
Outline: as §3

Compound | solubility at 90 min [1] [µM] | solubility at 24 h [1] [µM] | FRAP (Trolox equivalent per μM) [2] [Trolox equivalent per μM] | FRAP (curcumin equivalent per μM) [2] | IC50 (HepG2 [3]) [µM] | IC50 (HT‐29 [4]) [µM] | IC50 (Caco‐2 [5]) [µM] | IC50 (EA.hy926 [6]) [µM] | IC50 (HepG2 [7]) [µM] | IC50 (HT‐29 [8]) [µM] | IC50 (Caco‐2 [9]) [µM] | IC50 (EA.hy926 [10]) [µM] | change of intracellular ROS in words (HepG2 [11]) | activity at 10 µM (HepG2 [11]) [%] | activity at 1 µM (HT‐29 [12]) [%] | activity at 10 µM (HT‐29 [12]) [%] | activity at 1 µM (Caco‐2 [13]) [%] | activity at 10 µM (Caco‐2 [13]) [%] | activity at 1 µM (EA.hy926 [14]) [%] | activity at 10 µM (EA.hy926 [14]) [%] | further results
COc1cc(/C=C/C(=O)/C=C(O)/C=C/c2ccncc2)ccc1O [3 c, (1E,4Z,6E)‐5‐Hydroxy‐1‐(4‐hydroxy‐3‐methoxyphenyl)‐7‐(pyridin‐4‐yl)hepta‐1,4,6‐triene‐3‐one] | 9 ± 0.6 (≈ 2.91 µg/mL) | 12.8 ± 1.1 (≈ 4.14 µg/mL) | 0.56 | 0.54 curcumin equivalent per μM | 3.2 ± 0.8 | 4.9 ± 0.3 | 7.1 ± 0.4 | 6.1 ± 0.1 | 9.8 ± 0.6 | 48.8 ± 1.8 | 12 ± 0.7 | 3.7 ± 0.2 | significantly increased ROS production | 128 ± 4.4 | 93.4 ± 6.4 | 99.8 ± 11.4 | 89.8 ± 3.6 | 99.7 ± 1 | 100 ± 6.9 | 95.7 ± 3.5 | antioxidant activity in words, FRAP [2]: comparable to ascorbic acid; activity at 1 µM (HepG2 [11]): 104 ± 13.1%; antiproliferative activity / cell growth inhibition in words [15]: comparable activity to the commercial doxorubicin drug
C(=C\c1c[nH]c2ccccc12)/c1cc(/C=C/c2cccs2)[nH]n1 [4 d, 3‐{(E)‐2‐[5‐((E)‐2‐(thiophen‐2‐yl)vinyl)‐1H‐pyrazol‐3‐yl]vinyl}‐1H‐indole] | 13.7 ± 0.5 (≈ 4.35 µg/mL) | 11.7 ± 2.3 (≈ 3.71 µg/mL) | 0.33 | 0.32 curcumin equivalent per μM | 34.9 ± 0.8 | 4.2 ± 0.4 | 19.6 ± 4 | 6 ± 0.9 | 49.5 ± 2.1 | 9.7 ± 0.5 | 21.1 ± 0.3 | 9.5 ± 0.4 | significantly increased ROS production | 985 ± 78.2 | 463 ± 42.7 | 384 ± 47.5 | 458 ± 97.5 | 382 ± 62.6 | 483.9 ± 1.4 | 402 ± 23.4 | change of intracellular ROS in words (HT‐29 [12]; HT‐29, vs untreated control, 10 and 1 μM): higher ROS signal; change of intracellular ROS in words (Caco‐2 [13]; Caco‐2, vs untreated control, 10 and 1 μM): significantly increased ROS production; change of intracellular ROS in words (EA.hy926 [14]): significantly increased ROS production; change of intracellular ROS in words (CHO‐K1): significantly increased ROS
COc1cc(/C=C/c2cc(/C=C/c3ccncc3)[nH]n2)ccc1O [4 b, 2‐Methoxy‐4‐{(E)‐2‐[5‐((E)‐2‐(pyridin‐4‐yl)vinyl)‐1H‐pyrazol‐3‐yl]vinyl}phenol] | 16.8 ± 1.6 (≈ 5.37 µg/mL) | 12.8 ± 1.4 (≈ 4.09 µg/mL) | 0.43 | 0.42 curcumin equivalent per μM | 56.7 ± 0.5 | 49 ± 0.7 | 39.3 ± 1.2 | 35.7 ± 0.1 | 54.6 ± 0.3 | 47.4 ± 0.2 | 46.5 ± 0.5 | 51.8 ± 0.3 | significantly increased ROS production | 123 ± 11.4 | 111 ± 16.2 | 114 ± 12.3 | 106 ± 4.6 | 94.3 ± 6.7 | 86.9 ± 1.6 | 80.6 ± 6.8 | activity at 1 µM (HepG2 [11]): 135 ± 14.1%; change of intracellular ROS in words (EA.hy926 [14]): decreased intracellular ROS; change of intracellular ROS in words (CHO‐K1): significantly increased ROS
COc1cc(/C=C/c2cc(/C=C/c3cccc4cnccc34)[nH]n2)ccc1O [4 c, 2‐Methoxy‐4‐{(E)‐2‐[5‐((E)‐2‐(isoquinolin‐5‐yl)vinyl)‐1H‐pyrazol‐3‐yl]vinyl}phenol] | 6.4 ± 0.2 (≈ 2.36 µg/mL) | 7 ± 0.2 (≈ 2.59 µg/mL) | 0.15 | 0.14 curcumin equivalent per μM | 6.7 ± 0.4 | 37.7 ± 1.3 | 58.7 ± 2 | 38.8 ± 0.4 | 28.3 ± 4.7 | > 75 | 60.3 ± 3.5 | > 75 | significantly decreased ROS signal | 88 ± 10.6 | 94.4 ± 3.4 | 86.4 ± 8.2 | 108 ± 18.6 | 102 ± 17.3 | 89.9 ± 2.5 | 99.2 ± 5 | activity at 1 µM (HepG2 [11]): 74.7 ± 2.9%; antiproliferative activity / cell growth inhibition in words [15]: comparable activity to the commercial doxorubicin drug
